Laboratory results reported in the M2OR odorant receptor database.

Legend:
Conditions in all cases: stereoisomer not certain
UniProt Q8VGC6 = target: T1, UniProt Q8VGC6
T1 sequence (whole entry): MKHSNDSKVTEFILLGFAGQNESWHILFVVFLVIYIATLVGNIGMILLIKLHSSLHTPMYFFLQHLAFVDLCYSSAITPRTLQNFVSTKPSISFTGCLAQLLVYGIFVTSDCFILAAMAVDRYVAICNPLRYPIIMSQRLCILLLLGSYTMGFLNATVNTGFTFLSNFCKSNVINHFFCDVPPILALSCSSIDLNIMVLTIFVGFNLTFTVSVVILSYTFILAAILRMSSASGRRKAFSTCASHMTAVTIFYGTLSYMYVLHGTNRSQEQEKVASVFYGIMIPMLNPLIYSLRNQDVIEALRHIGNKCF
Method in brief: (§1)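 Assay methods differ from source to source, frequently being transient luciferase assays in mammalian cell lines. For each receptor–molecule pair, the label responsive (active) applies when the original authors judged the measured signal statistically different from baseline, and non-responsive (inactive) applies otherwise.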

UniProt Q8VGJ3 = target: T2, UniProt Q8VGJ3
T2 sequence (whole entry): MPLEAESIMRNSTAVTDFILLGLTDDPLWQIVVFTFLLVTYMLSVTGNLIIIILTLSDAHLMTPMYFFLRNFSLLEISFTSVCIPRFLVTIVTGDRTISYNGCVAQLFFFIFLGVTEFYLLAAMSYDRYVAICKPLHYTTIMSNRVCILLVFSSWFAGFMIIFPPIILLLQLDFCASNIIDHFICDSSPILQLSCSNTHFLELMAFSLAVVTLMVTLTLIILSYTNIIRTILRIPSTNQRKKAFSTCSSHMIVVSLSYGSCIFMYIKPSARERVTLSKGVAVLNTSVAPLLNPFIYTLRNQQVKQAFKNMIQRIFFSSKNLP
Method in brief: as §1

UniProt Q8VGL0 = target: T3, UniProt Q8VGL0
T3 sequence (whole entry): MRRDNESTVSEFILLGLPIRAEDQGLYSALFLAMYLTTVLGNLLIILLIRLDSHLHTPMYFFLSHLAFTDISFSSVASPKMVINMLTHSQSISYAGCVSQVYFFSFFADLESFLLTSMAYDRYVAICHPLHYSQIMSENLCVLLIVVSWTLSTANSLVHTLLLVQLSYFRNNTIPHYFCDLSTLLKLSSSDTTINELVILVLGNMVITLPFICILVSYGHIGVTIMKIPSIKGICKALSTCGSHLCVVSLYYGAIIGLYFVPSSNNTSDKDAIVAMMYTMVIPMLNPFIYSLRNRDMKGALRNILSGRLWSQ
Method in brief: as §1

UniProt Q8VGU3 = target: T4, UniProt Q8VGU3
T4 sequence (whole entry): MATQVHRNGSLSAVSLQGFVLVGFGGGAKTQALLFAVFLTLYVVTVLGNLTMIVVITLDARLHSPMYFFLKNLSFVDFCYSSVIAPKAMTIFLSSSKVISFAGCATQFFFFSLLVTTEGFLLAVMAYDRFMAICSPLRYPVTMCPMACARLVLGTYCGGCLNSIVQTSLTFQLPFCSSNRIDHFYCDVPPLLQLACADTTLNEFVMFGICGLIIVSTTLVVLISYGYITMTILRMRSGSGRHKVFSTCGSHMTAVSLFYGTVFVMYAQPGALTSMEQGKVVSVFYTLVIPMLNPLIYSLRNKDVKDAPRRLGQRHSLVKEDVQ
Method in brief: as §1

UniProt Q8VGV7 = target: T5, UniProt Q8VGV7
T5 sequence (whole entry): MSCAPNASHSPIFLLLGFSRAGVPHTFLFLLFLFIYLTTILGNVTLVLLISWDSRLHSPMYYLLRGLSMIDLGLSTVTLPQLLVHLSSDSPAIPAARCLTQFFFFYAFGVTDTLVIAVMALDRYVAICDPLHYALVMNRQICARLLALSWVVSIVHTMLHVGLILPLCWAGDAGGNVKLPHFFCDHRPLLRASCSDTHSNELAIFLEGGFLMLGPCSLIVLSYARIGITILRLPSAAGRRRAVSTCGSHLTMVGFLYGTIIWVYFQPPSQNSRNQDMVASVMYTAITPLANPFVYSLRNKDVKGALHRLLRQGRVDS
Method in brief: as §1

UniProt Q8VGX3 = target: T6, UniProt Q8VGX3
T6 sequence (whole entry): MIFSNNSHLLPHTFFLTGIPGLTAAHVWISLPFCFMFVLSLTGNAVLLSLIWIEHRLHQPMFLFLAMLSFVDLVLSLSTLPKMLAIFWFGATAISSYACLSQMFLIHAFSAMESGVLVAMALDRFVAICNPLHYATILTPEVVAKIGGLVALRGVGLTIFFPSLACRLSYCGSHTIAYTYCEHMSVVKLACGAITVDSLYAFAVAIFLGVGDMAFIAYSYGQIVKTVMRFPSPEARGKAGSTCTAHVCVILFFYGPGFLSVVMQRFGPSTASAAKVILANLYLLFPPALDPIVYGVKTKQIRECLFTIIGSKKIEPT
Method in brief: as §1

UniProt Q8VGX5 = target: T7, UniProt Q8VGX5
T7 sequence (whole entry): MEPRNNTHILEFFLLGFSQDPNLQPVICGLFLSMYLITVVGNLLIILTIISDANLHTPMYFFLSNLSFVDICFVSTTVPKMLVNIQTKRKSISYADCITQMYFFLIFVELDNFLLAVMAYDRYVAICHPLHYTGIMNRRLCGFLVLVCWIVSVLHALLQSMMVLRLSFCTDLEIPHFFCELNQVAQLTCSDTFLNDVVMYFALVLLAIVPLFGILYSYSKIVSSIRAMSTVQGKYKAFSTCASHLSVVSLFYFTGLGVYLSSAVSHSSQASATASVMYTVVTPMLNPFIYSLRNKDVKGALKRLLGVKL
Method in brief: as §1

UniProt Q8VGD7 = target: T8, UniProt Q8VGD7
T8 sequence (whole entry): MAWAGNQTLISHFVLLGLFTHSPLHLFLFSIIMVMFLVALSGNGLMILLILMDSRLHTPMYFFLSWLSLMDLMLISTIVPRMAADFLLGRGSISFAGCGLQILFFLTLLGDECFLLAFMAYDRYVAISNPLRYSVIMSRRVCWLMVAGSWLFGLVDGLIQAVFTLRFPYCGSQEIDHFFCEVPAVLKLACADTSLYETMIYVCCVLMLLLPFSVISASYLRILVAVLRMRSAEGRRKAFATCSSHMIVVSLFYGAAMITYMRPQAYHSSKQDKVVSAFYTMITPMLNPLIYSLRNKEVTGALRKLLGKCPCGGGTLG
Method in brief: as §1

UniProt Q8VGH1 = target: T9, UniProt Q8VGH1
T9 sequence (whole entry): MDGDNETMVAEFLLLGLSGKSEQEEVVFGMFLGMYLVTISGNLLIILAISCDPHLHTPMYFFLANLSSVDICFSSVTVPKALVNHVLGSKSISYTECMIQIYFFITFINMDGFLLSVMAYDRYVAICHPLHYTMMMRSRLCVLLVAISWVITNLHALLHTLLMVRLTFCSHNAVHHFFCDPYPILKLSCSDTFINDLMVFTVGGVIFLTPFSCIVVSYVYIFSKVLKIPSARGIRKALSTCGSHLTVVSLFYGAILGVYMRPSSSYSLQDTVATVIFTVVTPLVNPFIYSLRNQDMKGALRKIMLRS
Method in brief: as §1

UniProt Q8VGJ1 = target: T10, UniProt Q8VGJ1
T10 sequence (whole entry): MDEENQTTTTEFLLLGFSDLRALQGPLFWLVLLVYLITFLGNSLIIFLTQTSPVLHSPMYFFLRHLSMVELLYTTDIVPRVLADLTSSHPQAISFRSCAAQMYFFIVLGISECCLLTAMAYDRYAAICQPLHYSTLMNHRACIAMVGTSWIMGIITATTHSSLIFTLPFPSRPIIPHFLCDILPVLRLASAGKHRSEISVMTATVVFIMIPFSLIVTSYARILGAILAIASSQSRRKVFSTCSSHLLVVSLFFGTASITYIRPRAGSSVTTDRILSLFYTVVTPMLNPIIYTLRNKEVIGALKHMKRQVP
Method in brief: as §1

UniProt Q8VGJ5 = target: T11, UniProt Q8VGJ5
T11 sequence (whole entry): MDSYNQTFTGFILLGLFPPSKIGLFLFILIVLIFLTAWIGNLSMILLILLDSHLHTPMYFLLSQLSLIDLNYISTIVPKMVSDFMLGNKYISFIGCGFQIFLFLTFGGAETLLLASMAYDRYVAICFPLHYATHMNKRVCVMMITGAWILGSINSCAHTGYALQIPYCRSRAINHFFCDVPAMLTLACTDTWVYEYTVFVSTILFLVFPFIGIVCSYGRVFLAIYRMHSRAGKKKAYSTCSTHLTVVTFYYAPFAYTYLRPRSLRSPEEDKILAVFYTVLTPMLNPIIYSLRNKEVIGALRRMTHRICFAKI
Method in brief: as §1

UniProt Q8VGL7 = target: T12, UniProt Q8VGL7
T12 sequence (whole entry): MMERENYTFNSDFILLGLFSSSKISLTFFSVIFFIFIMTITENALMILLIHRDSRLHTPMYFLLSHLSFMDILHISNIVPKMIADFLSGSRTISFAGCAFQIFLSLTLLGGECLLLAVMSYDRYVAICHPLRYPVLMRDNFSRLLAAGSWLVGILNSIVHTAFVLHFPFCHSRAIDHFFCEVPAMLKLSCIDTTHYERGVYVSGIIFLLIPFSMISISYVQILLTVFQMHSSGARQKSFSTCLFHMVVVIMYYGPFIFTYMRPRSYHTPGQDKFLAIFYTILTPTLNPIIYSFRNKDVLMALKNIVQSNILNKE
Method in brief: as §1

UniProt Q8VGM2 = target: T13, UniProt Q8VGM2
T13 sequence (whole entry): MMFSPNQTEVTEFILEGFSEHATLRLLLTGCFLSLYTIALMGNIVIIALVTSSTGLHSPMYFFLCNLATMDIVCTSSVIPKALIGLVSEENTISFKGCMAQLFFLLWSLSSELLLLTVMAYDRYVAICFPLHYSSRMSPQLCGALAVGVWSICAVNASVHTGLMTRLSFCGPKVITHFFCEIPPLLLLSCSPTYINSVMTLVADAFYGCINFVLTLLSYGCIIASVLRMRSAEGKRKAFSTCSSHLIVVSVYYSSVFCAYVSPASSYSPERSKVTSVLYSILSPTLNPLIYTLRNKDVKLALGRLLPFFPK
Method in brief: as §1

UniProt Q8VGP6 = target: T14, UniProt Q8VGP6
T14 sequence (whole entry): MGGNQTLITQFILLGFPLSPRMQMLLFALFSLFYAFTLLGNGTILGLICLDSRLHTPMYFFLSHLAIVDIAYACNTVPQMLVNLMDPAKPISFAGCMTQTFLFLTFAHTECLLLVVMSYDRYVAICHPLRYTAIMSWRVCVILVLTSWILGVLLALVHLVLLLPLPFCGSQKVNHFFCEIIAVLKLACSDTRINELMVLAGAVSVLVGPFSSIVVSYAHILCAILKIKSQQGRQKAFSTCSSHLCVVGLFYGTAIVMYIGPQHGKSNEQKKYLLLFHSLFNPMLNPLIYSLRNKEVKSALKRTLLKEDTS
Method in brief: as §1

UniProt Q8VGQ3 = target: T15, UniProt Q8VGQ3
T15 sequence (whole entry): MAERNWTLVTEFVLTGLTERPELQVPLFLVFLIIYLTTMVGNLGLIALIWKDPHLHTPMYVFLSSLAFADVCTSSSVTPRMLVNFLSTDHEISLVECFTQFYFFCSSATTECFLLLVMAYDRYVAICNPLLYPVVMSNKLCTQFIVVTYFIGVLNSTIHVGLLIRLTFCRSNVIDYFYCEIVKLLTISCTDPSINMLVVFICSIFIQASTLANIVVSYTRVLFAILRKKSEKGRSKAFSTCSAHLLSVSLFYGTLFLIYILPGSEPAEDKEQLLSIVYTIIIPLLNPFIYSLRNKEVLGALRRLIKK
Method in brief: as §1

UniProt Q8VGT4 = target: T16, UniProt Q8VGT4
T16 sequence (whole entry): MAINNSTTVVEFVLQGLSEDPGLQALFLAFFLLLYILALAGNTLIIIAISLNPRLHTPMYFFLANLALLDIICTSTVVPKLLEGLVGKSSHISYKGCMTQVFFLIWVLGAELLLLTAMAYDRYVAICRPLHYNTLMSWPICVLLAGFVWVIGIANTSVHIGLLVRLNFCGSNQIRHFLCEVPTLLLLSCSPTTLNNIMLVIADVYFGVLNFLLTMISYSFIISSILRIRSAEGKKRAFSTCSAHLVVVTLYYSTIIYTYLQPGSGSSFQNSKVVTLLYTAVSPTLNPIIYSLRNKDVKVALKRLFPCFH
Method in brief: as §1

UniProt Q8VGV1 = target: T17, UniProt Q8VGV1
T17 sequence (whole entry): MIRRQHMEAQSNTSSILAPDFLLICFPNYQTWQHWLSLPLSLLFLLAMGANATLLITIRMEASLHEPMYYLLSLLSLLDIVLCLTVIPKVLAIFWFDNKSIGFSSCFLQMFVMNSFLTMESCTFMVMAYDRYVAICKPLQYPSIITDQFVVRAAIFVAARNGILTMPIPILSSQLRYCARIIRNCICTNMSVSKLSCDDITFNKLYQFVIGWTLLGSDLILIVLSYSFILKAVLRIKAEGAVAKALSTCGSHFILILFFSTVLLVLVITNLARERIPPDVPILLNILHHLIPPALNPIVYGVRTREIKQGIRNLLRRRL
Method in brief: as §1

SMILES | odorant receptor agonist call (UniProt Q8VGC6) | odorant receptor agonist call (UniProt Q8VGJ3) | odorant receptor agonist call (UniProt Q8VGL0) | odorant receptor agonist call (UniProt Q8VGU3) | odorant receptor agonist call (UniProt Q8VGV7) | odorant receptor agonist call (UniProt Q8VGX3) | odorant receptor agonist call (UniProt Q8VGX5) | odorant receptor agonist call (UniProt Q8VGD7) | odorant receptor agonist call (UniProt Q8VGH1) | odorant receptor agonist call (UniProt Q8VGJ1) | odorant receptor agonist call (UniProt Q8VGJ5) | odorant receptor agonist call (UniProt Q8VGL7) | odorant receptor agonist call (UniProt Q8VGM2) | odorant receptor agonist call (UniProt Q8VGP6) | odorant receptor agonist call (UniProt Q8VGQ3) | odorant receptor agonist call (UniProt Q8VGT4) | odorant receptor agonist call (UniProt Q8VGV1)
CC(CC=O)CCCC(C)(C)O (stereo unspecified) | inactive | inactive | inactive | inactive | inactive | inactive | inactive | – | – | – | – | – | – | – | – | – | –
CC(=O)OCc1ccccc1 | active | inactive | inactive | inactive | inactive | inactive | active | inactive | inactive | inactive | active | inactive | inactive | active | inactive | inactive | inactive
OCCc1ccccc1 | inactive | inactive | inactive | inactive | inactive | inactive | active | – | – | – | – | – | – | – | – | – | –
